Assay outcomes from PubChem.
The list is not random: actives were taken first. Their share in the collection is about 2.7%.
SIRT5 inh – SIRT5 desuccinylase inhibitors, primary screen, biochemical, fluorescence imaging, single point, set 5. NAD-dependent protein deacylase sirtuin-5, mitochondrial (Homo sapiens), Q9NXA8. Purified SirT5, succinyl-peptide AMC, trypsin-coupled fluorescence. inhibition, % at 15 µM. 330,000 compounds, 1.1% hits; in the data active = inhibition above about 15%
CaV13 ICDI inh – Primary screen for inhibitors of IQ motif and Ca2+-dependent inactivation inhibitor domain binding in CACNA1D, Förster resonance energy transfer in living cells, … | HEK cells, CFP/YFP FRET ICDI-IQ, plate reader, 10 min; percent FRET-ratio fall versus neutral wells | inhibition, % at 12.3 µM | 340,000 compounds, 0.098% hits;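 active = mean replicate inhibition of at least 30% and at least 1% of replicates passing that level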
MLL AF4-AF9 inh – inhibitors of AF4 peptide binding to AF9, primary screen, biochemical, AlphaScreen, biotin-AF4 peptide, FLAG-AF9, single point | inhibition, % at 10 µM | 350,000 compounds, 0.47% hits | Protein AF-9 (Homo sapiens), P42568;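 active = every replicate reaching a set inhibition limit, whatever the replicate mean, cut at about 25% in these data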
Target sequence (P42568 whole entry, looked up): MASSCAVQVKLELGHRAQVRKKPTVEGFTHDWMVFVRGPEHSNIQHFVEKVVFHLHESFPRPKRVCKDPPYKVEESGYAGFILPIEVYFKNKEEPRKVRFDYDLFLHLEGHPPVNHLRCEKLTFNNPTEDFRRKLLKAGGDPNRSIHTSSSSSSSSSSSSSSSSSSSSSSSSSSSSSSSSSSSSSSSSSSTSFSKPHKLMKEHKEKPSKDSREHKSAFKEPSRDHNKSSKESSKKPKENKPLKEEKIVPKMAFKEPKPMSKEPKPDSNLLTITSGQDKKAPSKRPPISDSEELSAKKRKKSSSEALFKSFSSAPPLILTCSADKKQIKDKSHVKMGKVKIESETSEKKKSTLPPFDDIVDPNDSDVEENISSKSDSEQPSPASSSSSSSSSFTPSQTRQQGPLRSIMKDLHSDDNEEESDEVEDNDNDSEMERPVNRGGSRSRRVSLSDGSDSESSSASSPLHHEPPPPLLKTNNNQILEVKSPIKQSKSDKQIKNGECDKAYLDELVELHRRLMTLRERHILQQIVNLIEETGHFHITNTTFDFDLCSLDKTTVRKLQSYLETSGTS
DENV2 CPE rescue – inhibitors of DENV2 cytopathic effect, primary screen, cell-based, plate reader, single concentration; DENV2-infected cells, cytopathic effect rescue; CPE inhibition, % at 9.99 µM; 350,000 compounds, 1.7% hits; AID 651640, 2012; in the data active = CPE inhibition above about 20%, passing the limit was not always enough; tested in BHK-21 cells
S100A4 inh HTS – inhibitors of S100A4-myosin IIA peptide binding, primary screen, biochemical, fluorescence polarization, TAMRA-MyoIIA peptide. 360,000 compounds, 0.14% hits. inhibition, % at 10.7 µM. Protein S100-A4 (Homo sapiens), P26447;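 active = mean inhibition of at least 70% across replicates, with every replicate also reaching that level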
Target sequence (P26447 whole entry, looked up): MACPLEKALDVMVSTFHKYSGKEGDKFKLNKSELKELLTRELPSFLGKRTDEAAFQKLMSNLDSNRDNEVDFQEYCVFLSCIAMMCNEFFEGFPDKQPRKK
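Test system: S100A4 monomer protein. Medium: HEPES buffer with Ca2+, pH 7.2. Reagent: fluorescent myosin IIA peptide, 5 nM. Compound dosing: single-point compound testing. Timing: 5 min between mix addition and reading. Benchmarks: DMSO neutral and TFP positive wells.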
Large screens that a line does not name were inactive; ! = not confirmed by another sample.

CCCn1cnc2cc(NCc3ccccn3)ccc21	MLL AF4-AF9 inh 42.5, DENV2 CPE rescue inconclusive
COc1ccc2c3c(n(C)c2c1)[C@H](CO)N(Cc1ccncc1)CC31CCN(C(=O)C2CCCCC2)CC1	MLL AF4-AF9 inh 31 (no result: CaV13 ICDI inh)
CC(C)c1ccc(NC(=O)Nc2nc(C(N)c3ccccc3Cl)cs2)cc1 (configuration not stated)	DENV2 CPE rescue 23 (no result: SIRT5 inh)
O=C1c2ccccc2/C(=C\c2ccc(Br)nc2)N1c1ccccc1	DENV2 CPE rescue 47.2 (no result: SIRT5 inh)
CCCN1C(=O)/C(=C2/C=Cc3ccccc3N2CC)SC1=S	MLL AF4-AF9 inh 26.3
COc1ccccc1NC(=O)N1CCCCN2[C@H](CO)[C@@H](c3ccc(C#CC4CC4)cc3)[C@H]2C1	MLL AF4-AF9 inh 25 (no result: CaV13 ICDI inh)
Cc1noc(C)c1NC(=O)Nc1ccc2c(c1)C(=O)N([C@@H](C)CO)C[C@H](C)[C@@H](CN(C)S(=O)(=O)c1ccc(Cl)cc1)OCCCC[C@@H](C)O2	none (no result: CaV13 ICDI inh)
COc1ccccc1N1CCN(C2=Nc3cccc4cccc2c34)CC1	MLL AF4-AF9 inh 30
C[C@@H]1CN([C@@H](C)CO)C(=O)CCCn2cc(nn2)CO[C@H]1CN(C)S(=O)(=O)c1ccc(Cl)cc1	DENV2 CPE rescue 21!
CC(C)C#Cc1cnc2c(c1)C(=O)N([C@@H](C)CO)C[C@H](C)[C@H](CN(C)C(=O)Nc1cc(F)ccc1F)O2	none (no result: CaV13 ICDI inh)
Cc1cccc(/N=C/c2c(O)cc(C)oc2=O)n1	SIRT5 inh 15 (no result: CaV13 ICDI inh, MLL AF4-AF9 inh, DENV2 CPE rescue)
C[C@@H]1CN([C@H](C)CO)C(=O)Cc2cc(NC(=O)Nc3ccccc3)ccc2O[C@H]1CN(C)S(=O)(=O)c1ccc(F)cc1	none (no result: CaV13 ICDI inh)
C[C@H](CO)N1C[C@H](C)[C@@H](CN(C)Cc2ccc(-c3ccccc3)cc2)Oc2c(NC(=O)CCCCCC(=O)Nc3ccccc3N)cccc2C1=O	none (no result: CaV13 ICDI inh)
NC(=O)CC(NC(=O)Cc1ccc(Cl)cc1)c1ccc(NC2CCN(Cc3ccccc3)CC2)c([N+](=O)[O-])c1 (configuration not stated)	DENV2 CPE rescue 61.1 (no result: SIRT5 inh)
CN1CCCN(c2ccc([N+](=O)[O-])cc2)CC1	MLL AF4-AF9 inh 28.3
C[C@@H]1CCCCO[C@H](CN(C)C(=O)CCCN(C)C)[C@@H](C)CN([C@H](C)CO)C(=O)c2cc(NS(=O)(=O)c3ccccc3)ccc2O1	none (no result: CaV13 ICDI inh)
COc1cccc(-c2ccc([C@H]3[C@H]4CN(CC5CC5)CCCCN4[C@H]3CO)cc2)c1	none (no result: CaV13 ICDI inh)
COc1ccccc1C1C2=C(CC(C)(C)CC2=O)N(CC(=O)O)C2=C1C(=O)CC(C)(C)C2	CaV13 ICDI inh 36
Cc1ccc(SCc2cn3cc(Cl)ccc3n2)cc1	none
COc1ccc2cc(CCNC(=O)C(C)C)c(=O)[nH]c2c1	MLL AF4-AF9 inh 31.1
Nc1c2ccccc2nc2ccccc12	CaV13 ICDI inh 40
CCCC(=O)N1CCC2(CC1)CN(C(=O)Nc1ccc(F)cc1)[C@@H](CO)c1c2c2ccc(OC)cc2n1C	none (no result: SIRT5 inh, CaV13 ICDI inh, S100A4 inh HTS)
O=C(c1ccccc1)C1CC1c1ccccc1 (configuration not stated)	none (no result: SIRT5 inh)
Cc1c(NS(=O)(=O)c2cccc(C(=O)Nc3ccccc3)c2)c(=O)n(-c2ccccc2)n1C	none
CC(C)CC#Cc1cnc2c(c1)C(=O)N([C@H](C)CO)C[C@@H](C)[C@H](CN(C)S(C)(=O)=O)O2	S100A4 inh HTS 95.3 (no result: CaV13 ICDI inh)
CCN1C(=O)[C@H]2[C@@H](c3ccc(-c4cccc(Cl)c4)cc3)N[C@@](CC(C)C)(C(=O)OC)[C@H]2C1=O	none (no result: SIRT5 inh)
O=C([C@H]1[C@H](CO)[C@H]2Cn3c(cccc3=O)[C@@H]1N2CC1CCCCC1)N1CCOCC1	DENV2 CPE rescue 63 (no result: CaV13 ICDI inh)
C[C@@H]1CCCCO[C@H](CN(C)C(=O)Nc2ccc(C(F)(F)F)cc2)[C@H](C)CN([C@H](C)CO)C(=O)c2cc(NC(=O)c3ccncc3)ccc2O1	none (no result: CaV13 ICDI inh)
COCC#Cc1ccc([C@@H]2[C@H](CO)N3CCCCN(S(=O)(=O)c4ccc(OC)cc4)C[C@@H]23)cc1	none (no result: CaV13 ICDI inh)
CCCc1cn(CC[C@@H]2CC[C@H](NS(=O)(=O)c3ccccc3Cl)[C@@H](CO)O2)nn1	S100A4 inh HTS 96.7 (no result: CaV13 ICDI inh)
C[C@@H]1CN([C@@H](C)CO)S(=O)(=O)c2ccc(C#Cc3cccc(F)c3)cc2O[C@H]1CN(C)C	none (no result: CaV13 ICDI inh)
O=C(C[C@H]1C[C@@H]2c3cc(NC(=O)NC4CCCC4)ccc3O[C@@H]2[C@H](CO)O1)NCc1cccc(F)c1	none (no result: CaV13 ICDI inh)
CCC(=O)N1C[C@@H]2[C@H](c3ccccc31)[C@H](CO)N2Cc1ccccc1OC	DENV2 CPE rescue 35.1 (no result: CaV13 ICDI inh)
CCCC#Cc1ccc([C@@H]2[C@H]3CN(CC4CCOCC4)CCCCN3[C@H]2CO)cc1	none (no result: CaV13 ICDI inh)
CN1C(=O)c2cc(NC(=O)c3ccccc3F)ccc2OC[C@H]2O[C@@H](CC(=O)NCc3ccc4c(c3)OCO4)CC[C@@H]21	none (no result: CaV13 ICDI inh)
COc1cccc(C(=O)Nc2ccc3c(c2)C(=O)N(C)C[C@H](OC)[C@H](C)CN(C(=O)C2CCCC2)[C@@H](C)CO3)c1	DENV2 CPE rescue 38 (no result: CaV13 ICDI inh)
NC1=NC(=O)/C(=C/c2ccc(Br)cc2)S1	none
O=C1CCN(Cc2cccnc2)CCN1[C@H](CO)c1ccccc1	none (no result: SIRT5 inh)
CC[C@]12c3[nH]c4cc(-c5ccco5)ccc4c3CCN1C(=O)[C@@H](CC(=O)NC(C)(C)C)C[C@@H]2C(=O)N1CCN(C(=O)C2CC2)CC1	DENV2 CPE rescue 43
CCNC(=O)Nc1ccc2c(c1)C(=O)N(C)[C@H]1CC[C@@H](CC(=O)NC3CCCCC3)O[C@H]1CO2	none (no result: CaV13 ICDI inh)
NC(=O)c1c(N)[nH]c(C(=O)c2ccccc2)c1-c1ccccc1Cl	none (no result: MLL AF4-AF9 inh)
